Laboratory results reported in ChEMBL document CHEMBL1126715, “Synthesis and tissue distribution of (m-[125I]iodobenzyl)trozamicol ([125I]MIBT): potential radioligand for mapping central cholinergic innervation” (J Med Chem, 1993).

Assays:
Rattus norvegicus [1] = organism: Rattus norvegicus; assay: Tissue distribution in rat thyroid after 30 minutes (n=3); assay type: ADME, organism-based, Thyroid gland; details: in vivo, 0.5 h
Summary of the method: (§1)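 Male Wistar rats (200-350 g) under ether anesthesia; radiotracer (3-5 μCi in 0.1 mL 50% aqueous ethanol) given iv. At 5, 30, 60 and 180 min, blood was drawn by cardiac puncture and animals were killed by cardiectomy. Organs were weighed and γ-counted against a 1:100 dilution of the injected dose. Results are given as % injected dose/g tissue; ratios are taken between tissue levels.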

Rattus norvegicus [2] = organism: Rattus norvegicus; assay: Effect of haloperidol on the regional distribution of compound in the rat cerebellum (n=4) [0.22 (0.18-0.24)]; assay type: ADME, organism-based; details: in vivo
Rattus norvegicus [3] = organism: Rattus norvegicus; assay: Tissue distribution in rat thyroid after 60 minutes (n=3); assay type: ADME, organism-based, Thyroid gland; details: in vivo, 1 h; summary of the method: as §1
Rattus norvegicus [4] = organism: Rattus norvegicus; assay: Tissue distribution in rat lung after 30 minutes (n=3); assay type: ADME, organism-based; details: in vivo, 0.5 h; summary of the method: as §1
Rattus norvegicus [5] = organism: Rattus norvegicus; assay: Regional kinetics in the rat brain cortex at 120 minutes; assay type: ADME, organism-based; details: in vivo, 2 h
Summary of the method: (§2)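 Male Wistar rats (n = 4 per time point) under ether received (+)-radiotracer iv (2 μCi in 100 μL 50% aqueous EtOH). They were killed at 30, 120 or 180 min. Brains were partially frozen and dissected into striatum, cerebellum, cortex and remainder. Regions were γ-counted against injected-dose dilutions and expressed as % injected dose/g tissue.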

Rattus norvegicus [6] = organism: Rattus norvegicus; assay: Ratio of regional kinetics between rat brain caudate and cerebellum at 30 minutes; assay type: ADME, organism-based; details: in vivo, 0.5 h
Summary of the method: (§3)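 Male Wistar rats (n = 4/group) under ether anesthesia, iv (+)-[125I]MIBT (2 μCi in 100 μL 50% aqueous EtOH); killed at 30, 120, 180 min. Brains partially frozen, dissected into striatum, cerebellum, cortex and remainder; radioactivity counted, % dose/g vs injected-dose dilutions; caudate/cortex and caudate/cerebellum ratios.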

Rattus norvegicus [7] = organism: Rattus norvegicus; assay: Ratio of regional kinetics between rat brain caudate and cortex at 120 minutes; assay type: ADME, organism-based; details: in vivo, 2 h; summary of the method: as §3
Rattus norvegicus [8] = organism: Rattus norvegicus; assay: Tissue distribution in rat thyroid after 5 minutes (n=3); assay type: ADME, organism-based, Thyroid gland; details: in vivo
Summary of the method: (§4)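 Male Wistar rats (200-350 g) under ether, iv [125I]tracer (3-5 μCi in 0.1 mL 50% aqueous EtOH). At 5, 30, 60 or 180 min, blood taken by cardiac puncture and the rat killed by cardiectomy. Organs weighed and γ-counted against 1:100 dilutions of the injected dose; results in % injected dose/g, with range.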

Rattus norvegicus [9] = organism: Rattus norvegicus; assay: Ratio of tissue distribution between rat heart and blood after 60 min; assay type: ADME, organism-based; details: other tissue, 1 h; summary of the method: as §1
Rattus norvegicus [10] = organism: Rattus norvegicus; assay: Effect of vesamicol on the accumulation in rat muscle [0.16 (0.15-0.20)]; assay type: ADME, organism-based, Muscle tissue; details: in vivo
Summary of the method: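 Male Wistar rats. Pretreatment at t = 0 was iv vehicle (50% aqueous EtOH) or iv dl-vesamicol (1.01 μmol/kg). At 15 min, iv [125I]tracer (2.0 μCi in 100 μL 50% aqueous EtOH) was given; rats were killed 30 min later. Tissues were weighed and γ-counted, and values expressed as % injected dose/g; n = 4 per group.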

Rattus norvegicus [11] = organism: Rattus norvegicus; assay: Regional kinetics in the remainder of rat brain at 180 minutes; assay type: ADME, organism-based; details: in vivo, 3 h; summary of the method: as §2
Rattus norvegicus [12] = organism: Rattus norvegicus; assay: Tissue distribution in rat blood after 5 minutes (n=3); assay type: ADME, organism-based; details: in vivo; summary of the method: as §1
Rattus norvegicus [13] = organism: Rattus norvegicus; assay: Regional kinetics in the remainder of rat brain at 120 minutes; assay type: ADME, organism-based; details: in vivo, 2 h; summary of the method: as §2
Rattus norvegicus [14] = organism: Rattus norvegicus; assay: Regional kinetics in the rat brain caudate-putamen at 180 minutes; assay type: ADME, organism-based; details: in vivo, 3 h; summary of the method: as §2
Rattus norvegicus [15] = organism: Rattus norvegicus; assay: Ratio of regional kinetics between rat brain caudate and cerebellum at 120 minutes; assay type: ADME, organism-based; details: in vivo, 2 h; summary of the method: as §3
Rattus norvegicus [16] = organism: Rattus norvegicus; assay: Effect of 4-aminobenzovesamicol on the regional distribution of compound in the rat brain caudate-putamen (n=4) [0.40 (0.35-0.47)]; assay type: ADME, organism-based; details: in vivo
Rattus norvegicus [17] = organism: Rattus norvegicus; assay: Tissue distribution in rat spleen after 60 minutes (n=3); assay type: ADME, organism-based; details: in vivo, 1 h; summary of the method: as §1
Rattus norvegicus [18] = organism: Rattus norvegicus; assay: Tissue distribution in rat spleen after 5 minutes (n=3); assay type: ADME, organism-based; details: in vivo; summary of the method: as §4
Rattus norvegicus [19] = organism: Rattus norvegicus; assay: Ratio of tissue distribution between rat brain and blood after 180 min; assay type: ADME, organism-based; details: 3 h
Summary of the method: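 Male Wistar rats (200-350 g) under ether anesthesia, iv radiotracer (3-5 μCi in 0.1 mL 50% aqueous ethanol). At 5, 30, 60, 180 min blood taken by cardiac puncture, animal killed by cardiectomy; organs weighed, γ-counted against 1:100 injected-dose dilution; % injected dose/g tissue; brain/blood ratio.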

Rattus norvegicus [20] = organism: Rattus norvegicus; assay: Ratio of effect haloperidol on regional distribution between rat brain caudate and cortex; assay type: ADME, organism-based; details: in vivo
Rattus norvegicus [21] = organism: Rattus norvegicus; assay: Tissue distribution in rat heart after 180 minutes (n=3); assay type: ADME, organism-based; details: in vivo, 3 h; summary of the method: as §1
Rattus norvegicus [22] = organism: Rattus norvegicus; assay: Tissue distribution in rat brain after 180 minutes (n=3); assay type: ADME, organism-based; details: in vivo, 3 h; summary of the method: as §4
Rattus norvegicus [23] = organism: Rattus norvegicus; assay: Effect of vesamicol on the accumulation in rat brain [0.51 (0.45-0.66)]; assay type: ADME, organism-based; details: in vivo
Summary of the method: (§5)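 Male Wistar rats (n = 4/group) given iv vehicle (100 μL 50% aqueous EtOH) or dl-vesamicol (1.01 μmol/kg); 15 min later iv radiotracer (2.0 μCi in 100 μL 50% aqueous EtOH); killed 30 min post-tracer. Blood by cardiac puncture, organs weighed and γ-counted vs 1:100 injected-dose dilution; % dose/g tissue (range); tissue/blood ratios.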

Rattus norvegicus [24] = organism: Rattus norvegicus; assay: Tissue distribution in rat kidney after 5 minutes (n=3); assay type: ADME, organism-based; details: in vivo; summary of the method: as §1
Rattus norvegicus [25] = organism: Rattus norvegicus; assay: Regional kinetics in the remainder of rat brain at 30 minutes; assay type: ADME, organism-based; details: in vivo, 0.5 h; summary of the method: as §2
Rattus norvegicus [26] = organism: Rattus norvegicus; assay: Tissue distribution in rat gonads after 180 minutes (n=3); assay type: ADME, organism-based, Gonad; details: in vivo, 3 h; summary of the method: as §1
Rattus norvegicus [27] = organism: Rattus norvegicus; assay: Effect of vesamicol on the accumulation in rat spleen [0.97 (0.89-1.04)]; assay type: ADME, organism-based; details: in vivo; summary of the method: as §5
Rattus norvegicus [28] = organism: Rattus norvegicus; assay: Tissue distribution in rat muscle after 60 minutes (n=3); assay type: ADME, organism-based; details: in vivo, 1 h; summary of the method: as §4
Rattus norvegicus [29] = organism: Rattus norvegicus; assay: Ratio of regional kinetics between rat brain caudate and cortex at 30 minutes; assay type: ADME, organism-based; details: in vivo, 0.5 h; summary of the method: as §3
Rattus norvegicus [30] = organism: Rattus norvegicus; assay: Regional kinetics in the rat cerebellum at 30 minutes; assay type: ADME, organism-based; details: in vivo, 0.5 h; summary of the method: as §2
Rattus norvegicus [31] = organism: Rattus norvegicus; assay: Tissue distribution in rat kidney after 60 minutes (n=3); assay type: ADME, organism-based; details: in vivo, 1 h; summary of the method: as §1
Rattus norvegicus [32] = organism: Rattus norvegicus; assay: Ratio of tissue distribution between rat heart and blood after 30 min; assay type: ADME, organism-based; details: other tissue, 0.5 h; summary of the method: as §1
Rattus norvegicus [33] = organism: Rattus norvegicus; assay: Effect of vesamicol on the accumulation in rat liver [2.01 (1.65-3.34)]; assay type: ADME, organism-based; details: in vivo; summary of the method: as §5
Rattus norvegicus [34] = organism: Rattus norvegicus; assay: Regional kinetics in the rat cerebellum at 180 minutes; assay type: ADME, organism-based; details: in vivo, 3 h; summary of the method: as §2
[35] = Ratio of tissue distribution between rat heart and blood after 120 min; assay type: ADME, organism-based
Rattus norvegicus [36] = organism: Rattus norvegicus; assay: Tissue distribution in rat gonads after 60 minutes (n=3); assay type: ADME, organism-based, Gonad; details: in vivo, 1 h; summary of the method: as §4
Rattus norvegicus [37] = organism: Rattus norvegicus; assay: Regional kinetics in the rat brain cortex at 30 minutes; assay type: ADME, organism-based; details: in vivo, 0.5 h
Summary of the method: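 Male Wistar rats under ether anaesthesia, iv (+)-[125I]tracer (2 μCi in 100 μL 50% aqueous EtOH); killed at 30, 120 or 180 min. Brains partially frozen and dissected into striatum, cerebellum, cortex and remainder, then counted for radioactivity. Results are % injected dose/g, calculated against counted dilutions of the injected dose.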

Rattus norvegicus [38] = organism: Rattus norvegicus; assay: Effect of haloperidol on the regional distribution of compound in the rat brain cortex (n=4) [0.32 (0.29-0.38)]; assay type: ADME, organism-based, Cerebral cortex; details: in vivo
Rattus norvegicus [39] = organism: Rattus norvegicus; assay: Tissue distribution in rat muscle after 180 minutes (n=3); assay type: ADME, organism-based; details: in vivo, 3 h; summary of the method: as §1
Rattus norvegicus [40] = organism: Rattus norvegicus; assay: Effect of 4-aminobenzovesamicol on the regional distribution of compound in the remainder of rat brain (n=4) [0.21 (0.17-0.23)]; assay type: ADME, organism-based; details: in vivo
Rattus norvegicus [41] = organism: Rattus norvegicus; assay: Tissue distribution in rat kidney after 180 minutes (n=3); assay type: ADME, organism-based; details: in vivo, 3 h; summary of the method: as §1
Rattus norvegicus [42] = organism: Rattus norvegicus; assay: Tissue distribution in rat heart after 30 minutes (n=3); assay type: ADME, organism-based; details: in vivo, 0.5 h; summary of the method: as §4
Rattus norvegicus [43] = organism: Rattus norvegicus; assay: Effect of haloperidol on the regional distribution of compound in the rat brain caudate-putamen (n=4) [0.75 (0.60-0.85)]; assay type: ADME, organism-based; details: in vivo

O[C@@H]1CCN(Cc2cccc([125I])c2)C[C@H]1N1CCC(c2ccccc2)CC1 (stereo in doubt; (+))
Dose/g (Rattus norvegicus [1]): 2.33%
Dose/g (Rattus norvegicus [2]): 0.09%
Dose/g (Rattus norvegicus [3]): 4.59%
Dose/g (Rattus norvegicus [4]): 1.21%
Dose/g (Rattus norvegicus [5]): 0.4%
Ratio (Rattus norvegicus [6]): 1.2
Ratio (Rattus norvegicus [7]): 1.68
Dose/g (Rattus norvegicus [8]): 1.6%
Ratio (Rattus norvegicus [9]): 1.7
Dose/g (Rattus norvegicus [10]): 0.13%
Dose/g (Rattus norvegicus [11]): 0.25%
Dose/g (Rattus norvegicus [12]): 0.24%
Dose/g (Rattus norvegicus [13]): 0.4%
Dose/g (Rattus norvegicus [14]): 0.49%
Ratio (Rattus norvegicus [15]): 2.43
Dose/g (Rattus norvegicus [16]): 0.23%
Dose/g (Rattus norvegicus [17]): 0.86%
Dose/g (Rattus norvegicus [18]): 0.76%
Ratio (Rattus norvegicus [19]): 2.35
Ratio (Rattus norvegicus [20]): 4.82
Dose/g (Rattus norvegicus [21]): 0.1%
Dose/g (Rattus norvegicus [22]): 0.15%
Dose/g (Rattus norvegicus [23]): 0.3%
Dose/g (Rattus norvegicus [24]): 2.25%
Dose/g (Rattus norvegicus [25]): 0.59%
Dose/g (Rattus norvegicus [26]): 0.16%
Dose/g (Rattus norvegicus [27]): 0.97%
Dose/g (Rattus norvegicus [28]): 0.11%
Ratio (Rattus norvegicus [29]): 0.98
Dose/g (Rattus norvegicus [30]): 0.53%
Dose/g (Rattus norvegicus [31]): 0.87%
Ratio (Rattus norvegicus [32]): 2.33
Dose/g (Rattus norvegicus [33]): 1.93%
Dose/g (Rattus norvegicus [34]): 0.17%
Kp at 2 h [35]: 1.6
Dose/g (Rattus norvegicus [36]): 0.17%
Dose/g (Rattus norvegicus [37]): 0.65%
Dose/g (Rattus norvegicus [38]): 0.21%
Dose/g (Rattus norvegicus [39]): 0.08%
Dose/g (Rattus norvegicus [40]): 0.15%
Dose/g (Rattus norvegicus [41]): 0.5%
Dose/g (Rattus norvegicus [42]): 0.26%
Dose/g (Rattus norvegicus [43]): 0.99%
